Experimental data as given in ChEMBL document CHEMBL1255303, “In vitro and in vivo antifungal activities of T-2307, a novel arylamidine” (2008).
Active and inactive are the calls of the source. The calls are words filed in the database; no cut-off is given here.

Experiments:
[1] = tested on: Cryptococcus neoformans; assay: Antifungal activity against Cryptococcus neoformans ATCC 90112 infected ICR mouse assessed as delay in mortality of mouse at 0.1 mg/kg after 9 days; type: functional, organism-based; set-up: dose 0.1 mg/kg
Method in brief: (§1)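 Male ICR mice, 4 weeks old and SPF, were made neutropenic with intraperitoneal cyclophosphamide. The schedule was 200 mg/kg on day −3 (day −4 for Cryptococcus) plus 100 mg/kg on day +1. Infection was by tail-vein injection of 0.2 ml suspension: C. albicans 3.0 × 10^4, C. neoformans 9.1 × 10^4, A. fumigatus conidia 8.4 × 10^4 CFU/mouse. Drugs were given subcutaneously once daily for 7 days from 2 h post-infection; controls received saline. Groups had 8–10 mice.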

[2] = tested on: Candida albicans; assay: Antifungal activity against Candida albicans TIMM 1623 infected ICR mouse assessed as delay in mortality of mouse at 0.01 mg/kg after 6 days; type: functional, organism-based; set-up: dose 0.01 mg/kg; method in brief: as §1

N=C(N)c1ccc(OCCCC2CCN(CCCOc3ccc(C(=N)N)cc3)CC2)cc1
Activity [1]: Active | Activity [2]: Active
